This is a sample that favours compounds with a hit; in the whole collection about 1.8% have one here.
ARNT TACC3 PPI: disruptors of ARNT/TACC3 protein interaction, primary screen, biochemical, AlphaScreen, single concentration; AlphaScreen His-ARNT PAS-B/GST-TACC3 binding, luminescence; TACC3 fragment carries E629A point mutation; inhibition, % at 9.99 µM; actives 0.66% (n = 390,000); AID 623870, 2012;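 active = mean inhibition of replicates at least 50% and at least half of replicates each reaching 50%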;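 note: 0% = complete ARNT plus TACC3 wells and 100% = ARNT alone without TACC3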
HTRA1 inhibitor: HTRA1 serine protease inhibitors, primary screen, biochemical, fluorescence polarization, HTS. recombinant HTRA1, FP-rhodamine activity-based probe. actives 0.5% (n = 340,000). Q92743. inhibition, % at 5.96 µM; in the data active = inhibition above about 36%;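 note: 0% = enzyme with DMSO and 100% = wells lacking enzyme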
Target sequence (Q92743 whole entry, looked up): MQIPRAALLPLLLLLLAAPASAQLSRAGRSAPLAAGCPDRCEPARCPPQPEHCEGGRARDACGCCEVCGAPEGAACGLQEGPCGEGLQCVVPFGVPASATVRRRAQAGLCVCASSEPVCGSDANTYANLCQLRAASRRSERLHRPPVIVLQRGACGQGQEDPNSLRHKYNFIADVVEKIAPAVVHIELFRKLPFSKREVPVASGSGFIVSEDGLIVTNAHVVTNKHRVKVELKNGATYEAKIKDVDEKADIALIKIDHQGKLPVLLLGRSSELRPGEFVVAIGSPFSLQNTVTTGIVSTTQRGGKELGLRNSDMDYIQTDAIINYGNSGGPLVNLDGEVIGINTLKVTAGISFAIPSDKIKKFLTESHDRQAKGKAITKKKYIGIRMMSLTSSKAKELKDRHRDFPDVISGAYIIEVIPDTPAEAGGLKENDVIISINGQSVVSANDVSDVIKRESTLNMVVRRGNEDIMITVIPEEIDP
ABHD4 inh: ABHD4 inhibitors, primary screen, biochemical, fluorescence polarization, mouse; (Lyso)-N-acylphosphatidylethanolamine lipase (Mus musculus), Q8VD66; purified mABHD4, FP-Rh probe fluorescence polarization; inhibition, % at 8.92 µM; actives 0.54% (n = 370,000);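 active = inhibition exceeding the mean over every tested compound plus 3 SD, cut at about 30% in these data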;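 note: 0% = plate median of compound wells and 100% = S159A mutant with DMSO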
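Test system: mABHD4 protein; Read-out basis: % inhibition; Incubation: 45 min + 60 min at 25 °C; Repeats: single replicate; Technique: fluorescence polarization with parallel and perpendicular emission, 525/598 nm; Compound: 8.92 µM, single dose; Benchmarks: full inhibition S159A mutant plus DMSO, zero as sample-well median.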
TCR CD3 inh: inhibitors of human TCR-CD3 interaction, primary screen, biochemical, fluorescence, TAMRA-labeled TCR probe; T-cell receptor (TCR); inhibition, % at 9.4 µM; actives 0.37% (n = 360,000); AID 651800, 2012; in the data active = inhibition above about 19%;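 note: recombinant mutant TCR 2C K166C tagged with TAMRA read by polarization; 0% = receptor in buffer alone and 100% = receptor with positive control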
SIAE inh: human SIAE inhibitors, primary screen, biochemical, fluorescence polarization, FP-Rh probe, 1536-well HTS; actives 0.69% (n = 370,000); AID 1053197, 2014; Sialate O-acetylesterase (Homo sapiens), Q9HAT2; SIAE FP-Rh probe binding; inhibition, % at 9.66 µM;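 active = inhibition above a cutoff: mean of compounds within the control limits plus 3 SD of those, cut at about 17% in these data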;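 note: 0% = plate median of compound wells and 100% = probe without SIAE protein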
Starred values were filed as active, the others as inactive; . = no result shown.

SMILES	ARNT TACC3 PPI	HTRA1 inhibitor	ABHD4 inh	TCR CD3 inh	SIAE inh
Oc1ccc(CNc2ccccc2F)c2cccnc12	49*	10	-2	-1	9
C[C@H]1CN([C@@H](C)CO)C(=O)Cc2cc(NC(=O)C3CC3)ccc2O[C@H]1CN(C)Cc1ccc(Cl)c(Cl)c1	46*	.	.	.	.
O=C(N/N=C/c1ccc(F)cc1)c1ccccc1	.	10	-3	2	1
COCCOC(=O)N1C(=O)[C@@]2(c3ccccc31)[C@H](c1ccc(OCCO)cc1)N1[C@H](c3ccccc3)[C@H](c3ccccc3)OC(=O)[C@H]1[C@@H]2C(=O)N1CCN(c2ncccn2)CC1	-11	.	.	.	.
O=C([C@H]1[C@H](CO)[C@H]2Cn3c(ccc(-c4cccnc4)c3=O)[C@H]2N1CC1CC1)N1CCCCC1	-19	.	.	.	.
O=C(Nc1nnc(-c2ccncc2)o1)c1ccc2ccccc2c1	20	3	2	-1	-2
C[C@H](NC(=O)c1ccccc1)C(=O)Nc1nc(-c2ccccn2)cs1	64*	8	-8	0	4
COc1ccc2cc(C(=O)N/N=C/c3sc4ccccc4c3O)ccc2c1	64*	31	3	-10	1
Cc1ccc(C(=O)OCC(=O)Nc2ccccc2N2CCOCC2)cc1	-1	-7	1	-2	18*
Cc1cc(/C([O-])=C(/C(=S)Nc2ccc(F)cc2)[n+]2ccccc2)c(C)n1-c1ccc(F)cc1	47*	26	22	2	7
Brc1ccc(-c2cn3nc4c(nc3n2)CCCC4)cc1	.	18	16	8	14
CC(C)NC(=O)N(C)C[C@@H]1Oc2ccc(NC(=O)Nc3ccc4c(c3)OCO4)cc2CC(=O)N([C@H](C)CO)C[C@H]1C	-2	.	.	.	.
CC1C(=O)NN=C1C(=O)N/N=C\c1ccc(O)cc1O (stereo unspecified)	79*	6	7	5	5
CCSS(=O)(=O)c1cccc2cccnc12	65*	.	5	4	5
COC1=C(Br)C(=O)c2nc(C)ccc2C1=O	.	16	21	19*	-7
CCOc1cc(Br)cc(/C=N/NC(=O)c2cccnc2)c1O	56*	12	7	-7	8
Cc1cc(Nc2cccc(Cl)c2)nc(NCc2ccccc2)n1	.	-29	19	0	24*
O=C(NCCCN1CCOCC1)C(=O)N/N=C/c1ccccc1O	69*	1	5	-4	-2
CS(=O)(=O)N(Cc1ccc(C(=O)NN=C2CCCC2)cc1)c1ccccc1	0	-5	-4	0	0
CC(=O)c1ccc(NC(=O)Nc2ccc([N+](=O)[O-])cc2)cc1	-3	-3	-1	-2	-1
CCc1ccccc1NC(=S)NNC(=O)c1ccccc1Cl	0	1	2	5	3
O=C(CN1C(=O)NC2NC(=O)NC21)N/N=C/c1ccccc1O (stereo unspecified)	66*	5	-5	-1	4
O=C(N[C@H](Cc1ccccc1)C(=O)N1CCN(C(=O)N2CCCCC2)CC1)[C@H]1O[C@@H](n2ccc(=O)[nH]c2=O)[C@H](O)[C@@H]1O	.	.	7	10	-1
C=CCc1cccc(/C=N/NC(=O)C[n+]2ccccc2)c1O	80*	7	1	-5	-2
O=C(O)C1=C[C@@H](c2ccc3c(c2)Cc2ccccc2-3)C[C@@H](OCCCCO)O1	-5	.	.	.	.
SMILES	ARNT TACC3 PPI	HTRA1 inhibitor	ABHD4 inh	TCR CD3 inh	SIAE inh
CC(=O)N1CCC2(CC1)C/C(=N\NC(=S)Nc1ccccc1F)c1cc(O)ccc1O2	.	6	7	-9	11
c1ccc(-c2nc(N3CCCCCC3)c3ccccc3n2)nc1	76*	18	10	-5	2
C[C@@H]1CCCCO[C@H](CN(C)Cc2ccc3c(c2)OCO3)[C@@H](C)CN([C@H](C)CO)C(=O)c2cc(NC(=O)Nc3ccc(C(F)(F)F)cc3)ccc2O1	30	.	.	.	.
Cc1cc(Cl)c2ccc3ccccc3c2n1	-6	1	-3	3	4
CC(=O)Nc1ccc(S(=O)(=O)NNC(=O)C(=O)NNc2ccccn2)cc1	75*	6	23	-2	0
COC1(OC)N=C(N)C2(C#N)C(c3ccccc3)NC(C)=CC12C#N (stereo unspecified)	57*	3	3	3	5
COC(=O)C[C@H]1C=C[C@@H](NC(=O)c2ccccc2)[C@H](CO)O1	-11	.	.	.	.
COc1ccc(S(=O)(=O)Nc2ccc3c(c2)C(=O)N([C@@H](C)CO)C[C@@H](C)[C@H](CN(C)C(=O)Cc2ccccc2)OCCCC[C@H](C)O3)cc1	23	.	.	.	.
COc1cccc(/C=N/Nc2nc3ccccc3n3cnnc23)c1O	85*	14	5	0	-2
O=C(N/N=C/c1ccco1)c1cccc(N2Cc3ccccc3C2)c1	.	10	-1	24*	-2
Oc1ccc(CN2CCCCC2)c2cccnc12	80*	20	12	-2	-3
COc1cc(N(C(C)=O)c2ccc(O)cc2)c2ncccc2c1	.	13	11	-1	5
O=C(NNC(=S)NC(=O)c1ccco1)c1ccc(NC(=O)c2ccccc2)cc1	5	-19	4	13	2
COc1cccc(/C=N/NC(=O)c2cnccn2)c1O	58*	2	1	-14	0
OCCNCCOc1ccccc1-c1ccccc1	-8	-3	1	2	2
O=C(Nc1ccc(Cl)cc1)c1cc2c(cc1O)[nH]c1ccccc12	-1	16	13	4	51*
C[C@@H]1CCCCO[C@@H](CN(C)C(=O)Cc2ccccc2)[C@@H](C)CN([C@@H](C)CO)C(=O)c2cc(NC(=O)Nc3ccc(F)cc3)ccc2O1	-3	.	.	.	.
CCN1C(=O)CC(C(=O)NC)SC1=Nc1cc(Cl)c(O)c(Cl)c1 (stereo unspecified)	23*	7	-5	5	-17
CCCCOc1ccc(C(=O)Oc2cc(C)[nH]c(=O)c2[N+](=O)[O-])cc1	46*	8	2	8	-8
CC(C)NC(=O)Nc1cccc2c1O[C@@H](CN(C)C(=O)NC(C)C)[C@@H](C)CN([C@@H](C)CO)C2=O	0	.	.	.	.
COc1cc(CC2COC(c3ccc(O)c(OC)c3)C2COC(C)=O)ccc1O (stereo unspecified)	3	11	10	23*	2
C[C@H](CO)N1C[C@H](C)[C@@H](CN(C)C(=O)C2CCCCC2)Oc2ncc(-c3ccncc3)cc2C1=O	-9	.	.	.	.
COc1ccc(-c2ccc3n(c2=O)C[C@@H]2[C@@H](CO)[C@H](C(=O)N4CCOCC4)[C@H]3N2C)cc1	-10	.	.	.	.
Cc1ccccc1NC(=O)COC(=O)CN1C(=O)NC(C)(C)C1=O	0	2	-8	5	-1

Assay outcomes deposited in PubChem by several laboratories.
